# Tested on: Cartilage tissue
# Test: Antidegenerative activity against bovine cartilage explant assessed as inhibition of IL1-induced of GAG release at 0.1 mM for 1 day before IL-1 treatment measured after 6 days by colorimetric analysis relative to control
# Assay type: functional
# Conditions: Bos taurus
# Outline: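 Articular cartilage explants from different cows, equilibrated 24 h, then cultured one day in DMEM + hydrolyzed lactalbumin + 50 μg/mL vitamin C + penicillin/streptomycin + ITS with or without compound (0.1 mM). GAG release then induced with 10 ng IL-1 and continued six days, medium changed every two days. Medium GAG measured by Blyscan colorimetric assay. GAG fold-increase versus minus-IL-1 control. Percent reduction relative to IL-1-only fold. Triplicates per experiment, mean of n experiments.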
row,Structure (SMILES),inhibition at 100 µM [%]
1,COc1ccc(OP(=O)(N[C@@H](C)C(=O)OCc2ccccc2)O[C@H]2[C@H](O)[C@@H](CO)O[C@H](OC)[C@@H]2NC(C)=O)cc1 (stereo partly drawn),-19
2,COc1ccc(OP(=O)(N[C@H](C(=O)OCc2ccccc2)C(C)C)O[C@H]2[C@H](O)[C@@H](CO)O[C@H](OC)[C@@H]2NC(C)=O)cc1 (stereo partly drawn),9.4
3,CCOC(=O)[C@@H]1CCCN1P(=O)(Oc1ccc(OC)cc1)O[C@H]1[C@H](O)[C@@H](CO)O[C@H](OC)[C@@H]1NC(C)=O (stereo partly drawn),-53.7
4,CCOC(=O)[C@@H](NP(=O)(Oc1ccc(OC)cc1)O[C@H]1[C@H](O)[C@@H](CO)O[C@H](OC)[C@@H]1NC(C)=O)C(C)C (stereo partly drawn),-52.5
5,CCOC(=O)CN(C)P(=O)(Oc1ccc(OC)cc1)O[C@H]1[C@H](O)[C@@H](CO)O[C@H](OC)[C@@H]1NC(C)=O (stereo partly drawn),-23.2

# Tested on: not listed separately
# Test: Antidegenerative activity against human cartilage explant assessed as inhibition of IL1-induced of GAG release at 10 uM for 1 day before IL-1 treatment measured after 6 days by colorimetric analysis relative to control
# Assay type: functional
# Conditions: Cartilage tissue
# Outline: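 Human cartilage explants, equilibrated 24 h, then cultured one day in DMEM + hydrolyzed lactalbumin + 50 μg/mL vitamin C + penicillin/streptomycin + ITS with compound. 10 ng IL-1 then added and culture continued six days, medium replaced every two days. Medium GAG measured by Blyscan colorimetric assay. Percent reduction = (mean control − mean sample release)/control × 100, against a 0.25% DMSO + IL-1 control.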
row,Structure (SMILES),inhibition at 10 µM [%]
1,COc1ccc(OP(=O)(O[C@H]2[C@H](O)[C@@H](CO)O[C@H](O)[C@@H]2NC(C)=O)N2CCC[C@H]2C(=O)OCc2ccccc2)cc1 (stereo partly drawn),28.8
2,CCOC(=O)[C@@H]1CCCN1P(=O)(Oc1ccc(OC)cc1)O[C@H]1[C@H](O)[C@@H](CO)O[C@H](O)[C@@H]1NC(C)=O (stereo partly drawn),38
3,CCCCOC(=O)[C@@H]1CCCN1P(=O)(Oc1ccc(OC)cc1)O[C@H]1[C@H](O)[C@@H](CO)O[C@H](O)[C@@H]1NC(C)=O (stereo partly drawn),30.4
4,CCOC(=O)[C@@H]1CCCN1P(=O)(Oc1ccc(OC)cc1)O[C@H]1[C@H](O)[C@@H](NC(C)=O)[C@H](O)O[C@@H]1CO (stereo partly drawn),17.4

# Tested on: not listed separately
# Test: Cytotoxicity against human articular chondrocytes assessed as metabolic activity at 10 uM by WST-1 assay
# Conditions: read-out: Activity
row,Structure (SMILES),viability at 10 µM [%]
1,COc1ccc(OP(=O)(O[C@H]2[C@H](O)[C@@H](CO)O[C@H](O)[C@@H]2NC(C)=O)N2CCC[C@H]2C(=O)OCc2ccccc2)cc1 (stereo partly drawn),115
2,CCOC(=O)[C@@H]1CCCN1P(=O)(Oc1ccc(OC)cc1)O[C@H]1[C@H](O)[C@@H](CO)O[C@H](O)[C@@H]1NC(C)=O (stereo partly drawn),66.4
3,CCCCOC(=O)[C@@H]1CCCN1P(=O)(Oc1ccc(OC)cc1)O[C@H]1[C@H](O)[C@@H](CO)O[C@H](O)[C@@H]1NC(C)=O (stereo partly drawn),87.1
4,CCOC(=O)[C@@H]1CCCN1P(=O)(Oc1ccc(OC)cc1)O[C@H]1[C@H](O)[C@@H](NC(C)=O)[C@H](O)O[C@@H]1CO (stereo partly drawn),107

# Tested on: not listed separately
# Test: Cytotoxicity against bovine articular chondrocytes assessed as cell viability at 0.1 mM by MTT assay relative to control
# Set-up: species or system Bos taurus
# Conditions: cattle, read-out: Activity
# Outline: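 Chondrocyte monolayers tested in parallel with the explant work. Viability measured by MTT and expressed as percent of untreated cells (no compound = 100%). Mean and SE over n experiments, each in triplicate.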
row,Structure (SMILES),viability at 100 µM [%]
1,COc1ccc(OP(=O)(N[C@@H](C)C(=O)OCc2ccccc2)O[C@H]2[C@H](O)[C@@H](CO)O[C@H](OC)[C@@H]2NC(C)=O)cc1 (stereo partly drawn),78
2,COc1ccc(OP(=O)(N[C@H](C(=O)OCc2ccccc2)C(C)C)O[C@H]2[C@H](O)[C@@H](CO)O[C@H](OC)[C@@H]2NC(C)=O)cc1 (stereo partly drawn),99
3,CCOC(=O)[C@@H]1CCCN1P(=O)(Oc1ccc(OC)cc1)O[C@H]1[C@H](O)[C@@H](CO)O[C@H](OC)[C@@H]1NC(C)=O (stereo partly drawn),62
4,CCOC(=O)[C@@H](NP(=O)(Oc1ccc(OC)cc1)O[C@H]1[C@H](O)[C@@H](CO)O[C@H](OC)[C@@H]1NC(C)=O)C(C)C (stereo partly drawn),85
5,CCOC(=O)CN(C)P(=O)(Oc1ccc(OC)cc1)O[C@H]1[C@H](O)[C@@H](CO)O[C@H](OC)[C@@H]1NC(C)=O (stereo partly drawn),100

# — ChEMBL document CHEMBL2069258, “Novel phosphoramidate prodrugs of N-acetyl-(D)-glucosamine with antidegenerative activity on bovine and human cartilage explants” (J Med Chem, 2012)
